Laboratory results reported in ChEMBL document CHEMBL1143600, “Synthesis and pharmacology of ethylphenidate enantiomers: the human transesterification metabolite of methylphenidate and ethanol” (J Med Chem, 2005).
pIC50: −log10 of the molar value. Counter-ions that a name gives are not always drawn.

Columns and labels:
[1] = biological target: T1, Sodium-dependent noradrenaline transporter (Homo sapiens, UniProt P23975); test: Inhibition of [3H]norepinephrine uptake in HEK293 cells expressing human norepinephrine transporter; assay type: functional, cell-based
T1 sequence (P23975 whole entry): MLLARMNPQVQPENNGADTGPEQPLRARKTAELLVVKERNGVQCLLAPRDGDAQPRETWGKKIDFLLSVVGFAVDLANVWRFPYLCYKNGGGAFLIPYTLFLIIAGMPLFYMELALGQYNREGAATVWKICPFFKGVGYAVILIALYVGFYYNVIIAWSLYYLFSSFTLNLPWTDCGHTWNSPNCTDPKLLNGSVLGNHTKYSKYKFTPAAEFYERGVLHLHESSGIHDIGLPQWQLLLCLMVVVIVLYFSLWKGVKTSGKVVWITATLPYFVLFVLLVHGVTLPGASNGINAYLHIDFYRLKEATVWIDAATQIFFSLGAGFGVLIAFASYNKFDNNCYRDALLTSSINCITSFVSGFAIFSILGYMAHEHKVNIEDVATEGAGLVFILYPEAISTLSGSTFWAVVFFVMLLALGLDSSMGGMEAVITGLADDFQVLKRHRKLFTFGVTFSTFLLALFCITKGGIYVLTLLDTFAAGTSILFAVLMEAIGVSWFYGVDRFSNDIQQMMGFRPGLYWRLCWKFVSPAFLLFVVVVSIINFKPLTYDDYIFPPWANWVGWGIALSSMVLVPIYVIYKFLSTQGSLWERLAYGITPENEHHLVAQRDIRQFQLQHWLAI

[2] = biological target: T1, Sodium-dependent noradrenaline transporter; test: Displacement of [125I]RTI-55 from human Norepinephrine transporter expressed in HEK293 cells; assay type: cell-based
[3] = biological target: T2, Sodium-dependent serotonin transporter (Homo sapiens, UniProt P31645); test: Inhibition of [3H]5-HT uptake in HEK293 cells expressing human serotonin transporter; assay type: functional, cell-based
T2 sequence (P31645 whole entry): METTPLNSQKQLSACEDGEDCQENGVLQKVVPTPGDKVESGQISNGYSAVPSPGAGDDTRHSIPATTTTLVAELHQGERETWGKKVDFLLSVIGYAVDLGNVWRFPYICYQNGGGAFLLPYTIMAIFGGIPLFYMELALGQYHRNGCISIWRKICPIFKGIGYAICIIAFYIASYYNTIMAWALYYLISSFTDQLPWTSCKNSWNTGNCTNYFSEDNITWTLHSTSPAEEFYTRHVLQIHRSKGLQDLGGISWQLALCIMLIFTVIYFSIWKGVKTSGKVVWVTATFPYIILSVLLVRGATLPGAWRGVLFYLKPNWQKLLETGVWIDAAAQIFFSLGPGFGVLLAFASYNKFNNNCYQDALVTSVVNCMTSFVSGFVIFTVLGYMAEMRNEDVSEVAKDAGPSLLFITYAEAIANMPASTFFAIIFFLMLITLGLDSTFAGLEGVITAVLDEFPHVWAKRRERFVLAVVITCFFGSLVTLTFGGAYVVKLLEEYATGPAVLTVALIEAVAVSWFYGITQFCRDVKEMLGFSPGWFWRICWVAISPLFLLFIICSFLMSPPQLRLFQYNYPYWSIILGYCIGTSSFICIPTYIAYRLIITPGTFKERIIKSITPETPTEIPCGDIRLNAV
Method in brief: (§1)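 HEK293 cells expressing the human transporter were grown to confluence, triturated in Krebs-HEPES and preincubated 10 min with compound (six concentrations). Uptake was started with [3H]serotonin or [3H]dopamine at 20 nM final and stopped after 10 min by filtration over PEI-presoaked GF/C filters. Nonspecific uptake: 5 µM imipramine (SERT) or 5 µM mazindol (DAT). IC50 from triplicate curves, 2–3 independent determinations.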

[4] = biological target: T2, Sodium-dependent serotonin transporter; test: Displacement of [125I]RTI-55 from human Serotonin transporter expressed in HEK293 cells; assay type: cell-based
Method in brief: (§2)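 Membranes from HEK293 cells expressing the human transporter (grown to 80% confluence, lysed in 2 mM HEPES/1 mM EDTA, spun at 30000g). 10–15 µg protein was preincubated 10 min with compound in Krebs-HEPES pH 7.4 containing pargyline, tropolone, glucose and ascorbate. Nonspecific binding: 5 µM mazindol (DAT) or 5 µM imipramine (SERT). IC50 converted to Ki by Cheng-Prusoff.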

[5] = biological target: T3, Sodium-dependent dopamine transporter (Homo sapiens, UniProt Q01959); test: Displacement of [125I]-RTI-55 from Dopamine transporter expressed in HEK293 cells; assay type: cell-based; method in brief: as §2
T3 sequence (Q01959 whole entry): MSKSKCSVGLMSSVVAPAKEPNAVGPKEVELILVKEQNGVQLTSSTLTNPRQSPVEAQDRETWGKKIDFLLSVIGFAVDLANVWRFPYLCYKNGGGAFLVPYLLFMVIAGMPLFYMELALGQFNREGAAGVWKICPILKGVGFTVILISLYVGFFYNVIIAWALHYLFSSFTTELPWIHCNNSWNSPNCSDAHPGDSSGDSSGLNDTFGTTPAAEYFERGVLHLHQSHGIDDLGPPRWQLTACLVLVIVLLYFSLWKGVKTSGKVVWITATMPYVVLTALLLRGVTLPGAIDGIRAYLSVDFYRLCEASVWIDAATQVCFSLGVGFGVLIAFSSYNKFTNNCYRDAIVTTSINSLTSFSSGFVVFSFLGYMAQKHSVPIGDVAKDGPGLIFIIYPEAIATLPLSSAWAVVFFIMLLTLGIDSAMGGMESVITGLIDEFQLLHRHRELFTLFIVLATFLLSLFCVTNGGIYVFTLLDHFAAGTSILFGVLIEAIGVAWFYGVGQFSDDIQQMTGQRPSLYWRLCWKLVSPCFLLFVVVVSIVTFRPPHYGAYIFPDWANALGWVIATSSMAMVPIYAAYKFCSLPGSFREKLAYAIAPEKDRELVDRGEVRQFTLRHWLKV

[6] = biological target: T3, Sodium-dependent dopamine transporter; test: Inhibition of [3H]dopamine uptake in HEK293 cells expressing human dopamine transporter; assay type: functional, cell-based; method in brief: as §1

CCOC(=O)C(c1ccccc1)C1CCCCN1 (racemic) was tested, and the pIC50 [1] was 6.32, the pIC50 [2] was < 5.14 and the pIC50 [3] was < 5.00. The pIC50 [4] was 5.12, the pIC50 [5] was 6.50 and the pIC50 [6] was 7.02.

COC(=O)C(c1ccccc1)C1CCCCN1 (racemic) [METHYLPHENIDATE HYDROCHLORIDE] was tested, and the pIC50 [1] was 7.29, the pIC50 [2] was 6.10 and the pIC50 [4] was < 5.00.

For CCOC(=O)[C@@H](c1ccccc1)[C@@H]1CCCCN1 (stereo in doubt; (-)-2), the pIC50 [1] was < 5.00, the pIC50 [2] was < 5.00 and the pIC50 [3] was < 5.00. For the same compound, the pIC50 [4] was < 5.02, the pIC50 [5] was 5.57 and the pIC50 [6] was 5.76.
